# Measurements as given in ChEMBL document CHEMBL3352499, “One pot three components microwave assisted and conventional synthesis of new 3-(4-chloro-2-hydroxyphenyl)-2-(substituted) thiazolidin-4-one as antimicrobial agents” (Bioorg Med Chem Lett, 2014).
# Tested on: Aspergillus niger
# Test: Fungicidal activity against Aspergillus niger NCIM-1196 after 48 to 72 hrs by two fold serial macrodilution technique
# Format: functional
# Conditions: not given
# Summary of the method: (§1)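 Serial subcultivation followed 72 h of exposure to compounds dissolved in saline containing 5% DMSO. MBC/MFC was the lowest concentration with no visible growth, taken as 99.5% killing of the original inoculum. Runs were in triplicate, with the mean reading used.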
row,SMILES,MFC [µg/mL]
1,O=C1CSC(c2ccccc2Cl)N1c1ccc(Cl)cc1O (stereo not given),155
2,COc1ccc(C2SCC(=O)N2c2ccc(Cl)cc2O)cc1 (stereo not given),150
3,COc1ccc(C2SCC(=O)N2c2ccc(Cl)cc2O)c(OC)c1 (stereo not given),120
4,O=C1CSC(c2ccc(F)cc2)N1c1ccc(Cl)cc1O (stereo not given),140
5,O=C1CSC(c2cccc(F)c2)N1c1ccc(Cl)cc1O (stereo not given),165

# Tested on: Aspergillus flavus
# Test: Fungicidal activity against Aspergillus flavus NCIM-539 after 48 to 72 hrs by two fold serial macrodilution technique
# Format: functional
# Conditions: not given
# Summary of the method: as §1
row,SMILES,MFC [µg/mL]
1,O=C1CSC(c2ccccc2Cl)N1c1ccc(Cl)cc1O (stereo not given),50
2,COc1ccc(C2SCC(=O)N2c2ccc(Cl)cc2O)cc1 (stereo not given),20
3,COc1ccc(C2SCC(=O)N2c2ccc(Cl)cc2O)c(OC)c1 (stereo not given),15
4,O=C1CSC(c2ccc(F)cc2)N1c1ccc(Cl)cc1O (stereo not given),140
5,O=C1CSC(c2cccc(F)c2)N1c1ccc(Cl)cc1O (stereo not given),140

# Tested on: Cryptococcus neoformans
# Test: Fungicidal activity against Cryptococcus neoformans NCIM-3378 after 48 to 72 hrs by two fold serial macrodilution technique
# Format: functional
# Conditions: not given
# Summary of the method: as §1
row,SMILES,MFC [µg/mL]
1,O=C1CSC(c2ccccc2Cl)N1c1ccc(Cl)cc1O (stereo not given),135
2,COc1ccc(C2SCC(=O)N2c2ccc(Cl)cc2O)cc1 (stereo not given),155
3,COc1ccc(C2SCC(=O)N2c2ccc(Cl)cc2O)c(OC)c1 (stereo not given),120
4,O=C1CSC(c2ccc(F)cc2)N1c1ccc(Cl)cc1O (stereo not given),145
5,O=C1CSC(c2cccc(F)c2)N1c1ccc(Cl)cc1O (stereo not given),140

# Tested on: MCF7
# Test: Cytotoxicity against human MCF7 cells by SRB method
# Format: cell-based
# Conditions: not given
# Summary of the method: (§2)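 SRB colorimetric growth assay. IC50, in µM, was the concentration inhibiting cell growth by 50% relative to untreated control cells. Runs were in triplicate in three independent experiments, with means reported. The positive control was doxorubicin.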
row,SMILES,IC50 [µM]
1,O=C1CSC(c2ccccc2Cl)N1c1ccc(Cl)cc1O (stereo not given),56.2
2,COc1ccc(C2SCC(=O)N2c2ccc(Cl)cc2O)cc1 (stereo not given),48.6
3,COc1ccc(C2SCC(=O)N2c2ccc(Cl)cc2O)c(OC)c1 (stereo not given),68.5
4,O=C1CSC(c2ccc(F)cc2)N1c1ccc(Cl)cc1O (stereo not given),68.7
5,O=C1CSC(c2cccc(F)c2)N1c1ccc(Cl)cc1O (stereo not given),65.8

# Tested on: Aspergillus niger
# Test: Antimicrobial activity against Aspergillus niger NCIM-1196 after 20 hrs by two fold serial macrodilution technique
# Format: functional
# Conditions: NCIM-1196, 20 h
row,MIC [µg/mL],SMILES
1,80,COc1ccc(C2SCC(=O)N2c2ccc(Cl)cc2O)cc1 (stereo not given)
2,50,O=C1CSC(c2ccc(F)cc2)N1c1ccc(Cl)cc1O (stereo not given)

# Second part, the compound before the results:
row,SMILES,MIC [µg/mL]
1,O=C1CSC(c2ccccc2Cl)N1c1ccc(Cl)cc1O (stereo not given),100
2,COc1ccc(C2SCC(=O)N2c2ccc(Cl)cc2O)c(OC)c1 (stereo not given),65
3,O=C1CSC(c2cccc(F)c2)N1c1ccc(Cl)cc1O (stereo not given),100

# Tested on: HeLa
# Test: Cytotoxicity against human HeLa cells by SRB method
# Format: cell-based
# Conditions: not given
# Summary of the method: as §2
row,SMILES,IC50 [µM]
1,O=C1CSC(c2ccccc2Cl)N1c1ccc(Cl)cc1O (stereo not given),62.8
2,COc1ccc(C2SCC(=O)N2c2ccc(Cl)cc2O)cc1 (stereo not given),51.6
3,COc1ccc(C2SCC(=O)N2c2ccc(Cl)cc2O)c(OC)c1 (stereo not given),68.2
4,O=C1CSC(c2ccc(F)cc2)N1c1ccc(Cl)cc1O (stereo not given),72.4
5,O=C1CSC(c2cccc(F)c2)N1c1ccc(Cl)cc1O (stereo not given),67.3

# Tested on: Aspergillus flavus
# Test: Antimicrobial activity against Aspergillus flavus NCIM-539 after 20 hrs by two fold serial macrodilution technique
# Format: functional
# Conditions: NCIM-539, 20 h
row,MIC [µg/mL],SMILES
1,15,COc1ccc(C2SCC(=O)N2c2ccc(Cl)cc2O)cc1 (stereo not given)
2,90,O=C1CSC(c2ccc(F)cc2)N1c1ccc(Cl)cc1O (stereo not given)

# The next lines start with the compound.
row,SMILES,MIC [µg/mL]
1,O=C1CSC(c2ccccc2Cl)N1c1ccc(Cl)cc1O (stereo not given),35
2,COc1ccc(C2SCC(=O)N2c2ccc(Cl)cc2O)c(OC)c1 (stereo not given),10
3,O=C1CSC(c2cccc(F)c2)N1c1ccc(Cl)cc1O (stereo not given),90

# Tested on: Staphylococcus aureus
# Test: Antimicrobial activity against Staphylococcus aureus NCIM-2901 after 20 hrs by two fold serial macrodilution technique
# Format: functional
# Conditions: NCIM-2901, 20 h
# Summary of the method: (§3)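 Serial macrodilution in 96-well microtiter plates. Compounds were dissolved in saline (0.8% NaCl) containing 5% DMSO, and strains were incubated with a range of concentrations for 20 h at 37 °C on a rotary shaker (160 rpm). MIC was the lowest concentration without growth. Runs were in triplicate, with the mean taken. The negative control was 5% DMSO.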
row,MIC [µg/mL],SMILES
1,30,COc1ccc(C2SCC(=O)N2c2ccc(Cl)cc2O)cc1 (stereo not given)
2,25,O=C1CSC(c2ccc(F)cc2)N1c1ccc(Cl)cc1O (stereo not given)

# More lines, now with the values behind:
row,SMILES,MIC [µg/mL]
1,O=C1CSC(c2ccccc2Cl)N1c1ccc(Cl)cc1O (stereo not given),35
2,COc1ccc(C2SCC(=O)N2c2ccc(Cl)cc2O)c(OC)c1 (stereo not given),15
3,O=C1CSC(c2cccc(F)c2)N1c1ccc(Cl)cc1O (stereo not given),80

# Tested on: Escherichia coli
# Test: Antimicrobial activity against Escherichia coli NCIM-2256 after 20 hrs by two fold serial macrodilution technique
# Format: functional
# Conditions: NCIM-2256, 20 h
# Summary of the method: as §3
row,MIC [µg/mL],SMILES
1,35,COc1ccc(C2SCC(=O)N2c2ccc(Cl)cc2O)cc1 (stereo not given)
2,70,O=C1CSC(c2ccc(F)cc2)N1c1ccc(Cl)cc1O (stereo not given)

# Further lines, the compound ahead of its results:
row,SMILES,MIC [µg/mL]
1,O=C1CSC(c2ccccc2Cl)N1c1ccc(Cl)cc1O (stereo not given),80
2,COc1ccc(C2SCC(=O)N2c2ccc(Cl)cc2O)c(OC)c1 (stereo not given),30
3,O=C1CSC(c2cccc(F)c2)N1c1ccc(Cl)cc1O (stereo not given),70

# Tested on: Candida albicans
# Test: Antimicrobial activity against Candida albicans NCIM-3471 after 20 hrs by two fold serial macrodilution technique
# Format: functional
# Conditions: NCIM-3471, 20 h
row,MIC [µg/mL],SMILES
1,15,COc1ccc(C2SCC(=O)N2c2ccc(Cl)cc2O)cc1 (stereo not given)
2,65,O=C1CSC(c2ccc(F)cc2)N1c1ccc(Cl)cc1O (stereo not given)

# More lines, now with the values behind:
row,SMILES,MIC [µg/mL]
1,O=C1CSC(c2ccccc2Cl)N1c1ccc(Cl)cc1O (stereo not given),55
2,COc1ccc(C2SCC(=O)N2c2ccc(Cl)cc2O)c(OC)c1 (stereo not given),3
3,O=C1CSC(c2cccc(F)c2)N1c1ccc(Cl)cc1O (stereo not given),95

# Tested on: Bacillus subtilis
# Test: Bactericidal activity against Bacillus subtilis NCIM-2063 after 72 hrs by two fold serial macrodilution technique
# Format: functional
# Conditions: NCIM-2063, 72 h
# Summary of the method: as §1
row,SMILES,MBC [µg/mL]
1,O=C1CSC(c2ccccc2Cl)N1c1ccc(Cl)cc1O (stereo not given),40
2,COc1ccc(C2SCC(=O)N2c2ccc(Cl)cc2O)cc1 (stereo not given),40
3,COc1ccc(C2SCC(=O)N2c2ccc(Cl)cc2O)c(OC)c1 (stereo not given),45
4,O=C1CSC(c2ccc(F)cc2)N1c1ccc(Cl)cc1O (stereo not given),150
5,O=C1CSC(c2cccc(F)c2)N1c1ccc(Cl)cc1O (stereo not given),155

# Tested on: Cryptococcus neoformans
# Test: Antimicrobial activity against Cryptococcus neoformans NCIM-3378 after 20 hrs by two fold serial macrodilution technique
# Format: functional
# Conditions: NCIM-3378, 20 h
row,MIC [µg/mL],SMILES
1,65,COc1ccc(C2SCC(=O)N2c2ccc(Cl)cc2O)cc1 (stereo not given)
2,90,O=C1CSC(c2ccc(F)cc2)N1c1ccc(Cl)cc1O (stereo not given)

# Continued, compound first:
row,SMILES,MIC [µg/mL]
1,O=C1CSC(c2ccccc2Cl)N1c1ccc(Cl)cc1O (stereo not given),90
2,COc1ccc(C2SCC(=O)N2c2ccc(Cl)cc2O)c(OC)c1 (stereo not given),70
3,O=C1CSC(c2cccc(F)c2)N1c1ccc(Cl)cc1O (stereo not given),85

# Tested on: Salmonella typhimurium
# Test: Bactericidal activity against […] after 72 hrs by two fold serial macrodilution technique
# Format: functional, Salmonella enterica subsp. enterica serovar Typhimurium
# Conditions: Salmonella enterica
# Summary of the method: as §1
row,SMILES,MBC [µg/mL]
1,O=C1CSC(c2ccccc2Cl)N1c1ccc(Cl)cc1O (stereo not given),135
2,COc1ccc(C2SCC(=O)N2c2ccc(Cl)cc2O)cc1 (stereo not given),110
3,COc1ccc(C2SCC(=O)N2c2ccc(Cl)cc2O)c(OC)c1 (stereo not given),45
4,O=C1CSC(c2ccc(F)cc2)N1c1ccc(Cl)cc1O (stereo not given),140
5,O=C1CSC(c2cccc(F)c2)N1c1ccc(Cl)cc1O (stereo not given),155

# Tested on: Candida albicans
# Test: Fungicidal activity against Candida albicans NCIM-3471 after 48 to 72 hrs by two fold serial macrodilution technique
# Format: functional
# Conditions: not given
# Summary of the method: as §1
row,SMILES,MFC [µg/mL]
1,O=C1CSC(c2ccccc2Cl)N1c1ccc(Cl)cc1O (stereo not given),140
2,COc1ccc(C2SCC(=O)N2c2ccc(Cl)cc2O)cc1 (stereo not given),20
3,COc1ccc(C2SCC(=O)N2c2ccc(Cl)cc2O)c(OC)c1 (stereo not given),17.5
4,O=C1CSC(c2ccc(F)cc2)N1c1ccc(Cl)cc1O (stereo not given),150
5,O=C1CSC(c2cccc(F)c2)N1c1ccc(Cl)cc1O (stereo not given),165

# Tested on: Escherichia coli
# Test: Bactericidal activity against Escherichia coli NCIM-2256 after 72 hrs by two fold serial macrodilution technique
# Format: functional
# Conditions: NCIM-2256, 72 h
# Summary of the method: as §1
row,SMILES,MBC [µg/mL]
1,O=C1CSC(c2ccccc2Cl)N1c1ccc(Cl)cc1O (stereo not given),140
2,COc1ccc(C2SCC(=O)N2c2ccc(Cl)cc2O)cc1 (stereo not given),45
3,COc1ccc(C2SCC(=O)N2c2ccc(Cl)cc2O)c(OC)c1 (stereo not given),50
4,O=C1CSC(c2ccc(F)cc2)N1c1ccc(Cl)cc1O (stereo not given),145
5,O=C1CSC(c2cccc(F)c2)N1c1ccc(Cl)cc1O (stereo not given),145

# Tested on: Salmonella typhimurium
# Test: Antimicrobial activity against […] after 20 hrs by two fold serial macrodilution technique
# Format: functional, Salmonella enterica subsp. enterica serovar Typhimurium
# Conditions: Salmonella enterica
# Summary of the method: as §3
row,MIC [µg/mL],SMILES
1,25,COc1ccc(C2SCC(=O)N2c2ccc(Cl)cc2O)cc1 (stereo not given)
2,60,O=C1CSC(c2ccc(F)cc2)N1c1ccc(Cl)cc1O (stereo not given)

# Continued, compound first:
row,SMILES,MIC [µg/mL]
1,O=C1CSC(c2ccccc2Cl)N1c1ccc(Cl)cc1O (stereo not given),65
2,COc1ccc(C2SCC(=O)N2c2ccc(Cl)cc2O)c(OC)c1 (stereo not given),35
3,O=C1CSC(c2cccc(F)c2)N1c1ccc(Cl)cc1O (stereo not given),90

# Tested on: Bacillus subtilis
# Test: Antimicrobial activity against Bacillus subtilis NCIM-2063 after 20 hrs by two fold serial macrodilution technique
# Format: functional
# Conditions: NCIM-2063, 20 h
# Summary of the method: as §3
row,MIC [µg/mL],SMILES
1,30,COc1ccc(C2SCC(=O)N2c2ccc(Cl)cc2O)cc1 (stereo not given)
2,55,O=C1CSC(c2ccc(F)cc2)N1c1ccc(Cl)cc1O (stereo not given)

# Second part, the compound before the results:
row,SMILES,MIC [µg/mL]
1,O=C1CSC(c2ccccc2Cl)N1c1ccc(Cl)cc1O (stereo not given),20
2,COc1ccc(C2SCC(=O)N2c2ccc(Cl)cc2O)c(OC)c1 (stereo not given),30
3,O=C1CSC(c2cccc(F)c2)N1c1ccc(Cl)cc1O (stereo not given),100

# Tested on: Staphylococcus aureus
# Test: Bactericidal activity against Staphylococcus aureus NCIM-2901 after 72 hrs by two fold serial macrodilution technique
# Format: functional
# Conditions: NCIM-2901, 72 h
# Summary of the method: as §1
row,SMILES,MBC [µg/mL]
1,O=C1CSC(c2ccccc2Cl)N1c1ccc(Cl)cc1O (stereo not given),55
2,COc1ccc(C2SCC(=O)N2c2ccc(Cl)cc2O)cc1 (stereo not given),40
3,COc1ccc(C2SCC(=O)N2c2ccc(Cl)cc2O)c(OC)c1 (stereo not given),25
4,O=C1CSC(c2ccc(F)cc2)N1c1ccc(Cl)cc1O (stereo not given),45
5,O=C1CSC(c2cccc(F)c2)N1c1ccc(Cl)cc1O (stereo not given),160
